How the values were obtained:
[1] = test system: Human immunodeficiency virus 1; experiment: Effective concentration of compound to inhibit human immunodeficiency virus HIV-1 wild type strain IIIB multiplication in MT-4 infected cells; format: functional, organism-based
Procedure, shortened: (§1)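 MT-4 cells were infected at 0.005 MOI and cultured 6 days in growth medium (RPMI 1640, 10% heat-inactivated FCS, antibiotics) with the compound dilutions. Infected and uninfected cultures without compound ran in parallel. HIV expression was quantified indirectly by MTT assay. EC50 was interpolated from plots of percent inhibition versus concentration.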

MT4 = experiment: Cytotoxic concentration required to reduce the viability of normal uninfected MT-4 cells; format: functional; conditions: Homo sapiens
Procedure, shortened: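 Uninfected MT-4 cultures were grown with the same compound dilutions as the antiviral assay, run in parallel. A 30% inhibition of cell growth relative to control cultures counted as significant. CC50 was interpolated from plots of percent inhibition versus compound concentration.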

[2] = test system: Human immunodeficiency virus 2; experiment: Effective concentration of compound to inhibit human immunodeficiency virus HIV-2 multiplication in CEM wild type cells; format: functional, organism-based; conditions: Human immunodeficiency virus 2, CCRF-CEM
Procedure, shortened: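 CEM wild-type cells were infected at 0.005 MOI and held 6 days in growth medium containing the compound dilutions, alongside untreated infected and uninfected controls. HIV-1 or HIV-2 antigen was detected by ELISA. EC50 was interpolated from plots of percent inhibition versus concentration.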

[3] = test system: Human immunodeficiency virus 2; experiment: Effective concentration of compound to inhibit human immunodeficiency virus HIV-2 multiplication in MT-4 infected cells; format: functional, organism-based; procedure, shortened: as §1
[4] = test system: Human immunodeficiency virus 1; experiment: Effective concentration of compound to inhibit human immunodeficiency virus HIV-1 strain N119 multiplication in MT-4 infected cells; format: functional, organism-based; procedure, shortened: as §1
[5] = test system: Human immunodeficiency virus 2; experiment: Effective dose was measured against human immunodeficiency virus type 2 in thymidine-kinase-deficient CEM Cells; experiment 1; format: functional; conditions: Human immunodeficiency virus 2, CCRF-CEM; read-out: ED50 (the source's name)
Procedure, shortened: (§2)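 HIV-2 strain SBL 6669 in CEM TK- cells, infected at 0.005 MOI and kept with compound dilutions for 6 days, with infected and uninfected controls. Readout was HIV-2 antigen ELISA. The 50% effective value was interpolated from % inhibition versus concentration plots. Each line is one of three independent tests.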

[6] = test system: Human immunodeficiency virus 2; experiment: Effective dose was measured against human immunodeficiency virus type 2 in thymidine-kinase-deficient CEM Cells; experiment 2; format: functional; conditions: Human immunodeficiency virus 2, CCRF-CEM; read-out: ED50 (the source's name); procedure, shortened: as §2
[7] = test system: Human immunodeficiency virus 2; experiment: Effective dose was measured against human immunodeficiency virus type 2 in thymidine-kinase-deficient CEM Cells; experiment 3; format: functional; conditions: Human immunodeficiency virus 2, CCRF-CEM; read-out: ED50 (the source's name); procedure, shortened: as §2
[8] = test system: Human immunodeficiency virus 2; experiment: Effective concentration of compound to inhibit human immunodeficiency virus HIV-2 multiplication in thymidine-kinase-deficient CEM cells; format: functional, organism-based; conditions: Human immunodeficiency virus 2, CCRF-CEM
Procedure, shortened: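 Thymidine-kinase-deficient CEM cells were infected with HIV-2 at 0.005 MOI and incubated 6 days with compound dilutions, alongside infected and uninfected controls without compound. Virus expression was quantified by HIV-2 antigen ELISA. ED50 was interpolated from percent inhibition versus concentration plots; three independent tests.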

CCRF-CEM = experiment: Cytotoxic concentration was measured in CEM wild-type/thymidine-kinase-deficient CEM Cells; format: functional; conditions: Homo sapiens
Procedure, shortened: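 Uninfected CEM wild-type and CEM TK- cultures were exposed to the compound dilutions in parallel with the antiviral tests. Cell growth inhibition of 30% versus control cultures was considered significant. CC50 was interpolated from plots of percent inhibition against concentration.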

[9] = test system: Human immunodeficiency virus 1; experiment: Effective concentration of compound to inhibit human immunodeficiency virus HIV-1 wild type strain IIIB multiplication in CEM wild type cells; format: functional, organism-based; conditions: Human immunodeficiency virus 1, CCRF-CEM
Procedure, shortened: (§3)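 HIV-1 strains HTLV-IIIB (wild type) and N119 (RT Y181C) were grown in H9 cells in RPMI 1640 with 10% heat-inactivated FCS. CEM wt or CEM TK- cells were infected at 0.005 MOI with compound dilutions for 6 days, alongside infected and uninfected controls. HIV expression was read by HIV-1 antigen ELISA. IC50 was interpolated from % inhibition versus concentration plots.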

[10] = test system: Human immunodeficiency virus 1; experiment: Effective concentration of compound to inhibit human immunodeficiency virus HIV-1 strain N119 multiplication in CEM wild type cells; format: functional, organism-based; conditions: Human immunodeficiency virus 1, CCRF-CEM; procedure, shortened: as §3
[11] = test system: Human immunodeficiency virus 1; experiment: Effective concentration of compound to inhibit human immunodeficiency virus HIV-1 strain N119 multiplication in thymidine-kinase-deficient CEM cells; format: functional, organism-based; conditions: Human immunodeficiency virus 1, CCRF-CEM; procedure, shortened: as §3
[12] = test system: Human immunodeficiency virus 1; experiment: Effective concentration of compound to inhibit human immunodeficiency virus HIV-1 wild type strain IIIB multiplication in thymidine-kinase-deficient CEM cells; format: functional, organism-based; conditions: Human immunodeficiency virus 1, CCRF-CEM; procedure, shortened: as §3

Question: For `CCc1c(Cc2cc(C)cc(C)c2)n(COCc2ccc(O[P@](=O)(OCCSC(=O)C(C)(C)C)OC[C@@H]3C=C[C@H](n4cc(C)c(=O)[nH]c4=O)O3)cc2)c(=O)[nH]c1=O`, which EC50 [1] is on record?
Answer: The EC50 was 0.003 µM.

Question: What about the CC50 (MT4) of the same compound?
Answer: The CC50 was 35 µM.

Question: What about the EC50 [2] of the same compound?
Answer: Its EC50 is 0.1 µM.

Question: And the EC50 [3]?
Answer: The EC50 was 4 µM.

Question: And the EC50 [4]?
Answer: The EC50 was 0.4 µM.

Question: What about the EC50 [5] of the same compound?
Answer: Its EC50 is 3 µM.

Question: And the EC50 [6]?
Answer: Its EC50 is 2 µM.

Question: And the EC50 [7]?
Answer: The EC50 was 2 µM.

Question: What about the EC50 [8] of the same compound?
Answer: Its EC50 is 2 µM.

Question: And the CC50 (CCRF-CEM)?
Answer: The CC50 was 32 µM.

Question: How did the EC50 [1] turn out when `CCc1c(Cc2cc(C)cc(C)c2)n(COC/C=C/c2ccc(OC(=O)c3ccccc3)cc2)c(=O)[nH]c1=O` was run?
Answer: Its EC50 is 0.005 µM.

Question: And the CC50 (MT4)?
Answer: Its CC50 is 35 µM.

Question: And the EC50 [4]?
Answer: Its EC50 is 1 µM.

Question: What does the source list for `CCc1c(Cc2cc(C)cc(C)c2)n(COC/C=C/c2ccc(O)cc2)c(=O)[nH]c1=O`?
Answer: EC50 [9]: 0.002 µM; EC50 [1]: 0.02 µM; CC50 (MT4): 35 µM; EC50 [2]: > 10 µM; EC50 [3]: > 10 µM; EC50 [10]: 0.4 µM; EC50 [4]: 2.4 µM; EC50 [8]: > 10 µM; EC50 [11]: 0.2 µM; CC50 (CCRF-CEM): 32 µM; EC50 [12]: 0.006 µM

Question: With `CCc1c(Cc2cc(C)cc(C)c2)n(COC/C=C/c2ccc(O[P@](=O)(OCCSC(=O)C(C)(C)C)OC[C@@H]3C=C[C@H](n4cc(C)c(=O)[nH]c4=O)O3)cc2)c(=O)[nH]c1=O` as the compound, how does the EC50 [9] read?
Answer: Its EC50 is 0.01 µM.

Question: What about the EC50 [1] of the same compound?
Answer: Its EC50 is 0.04 µM.

Question: What about the CC50 (MT4) of the same compound?
Answer: Its CC50 is 35 µM.

Question: What about the EC50 [2] of the same compound?
Answer: Its EC50 is 0.1 µM.

Question: What about the EC50 [10] of the same compound?
Answer: Its EC50 is 0.3 µM.

Question: And the EC50 [4]?
Answer: Its EC50 is 3.3 µM.

Question: What about the EC50 [5] of the same compound?
Answer: Its EC50 is 3 µM.

Question: What about the EC50 [6] of the same compound?
Answer: Its EC50 is 4 µM.

Question: What about the EC50 [7] of the same compound?
Answer: Its EC50 is 5 µM.

Question: What about the EC50 [8] of the same compound?
Answer: Its EC50 is 4 µM.

Question: What about the EC50 [11] of the same compound?
Answer: Its EC50 is 0.2 µM.

Question: What about the CC50 (CCRF-CEM) of the same compound?
Answer: Its CC50 is 32 µM.

Question: And the EC50 [12]?
Answer: Its EC50 is 0.005 µM.

Question: For `CCOCn1c(Cc2ccccc2)c(C(C)C)c(=O)n(C(=O)c2ccc(OP(=O)(OCCSC(=O)C(C)(C)C)OCC3C=CC(n4cc(C)c(=O)[nH]c4=O)O3)cc2)c1=O` (centres undefined), which EC50 [9] is on record?
Answer: Its EC50 is 0.03 µM.

Question: What about the EC50 [1] of the same compound?
Answer: Its EC50 is 0.03 µM.

Question: And the CC50 (MT4)?
Answer: The CC50 was 35 µM.

Question: What about the EC50 [2] of the same compound?
Answer: The EC50 was 0.02 µM.

Question: What about the EC50 [10] of the same compound?
Answer: Its EC50 is 0.03 µM.

Question: And the EC50 [4]?
Answer: The EC50 was 2.7 µM.

Question: What about the EC50 [5] of the same compound?
Answer: Its EC50 is 3 µM.

Question: What about the EC50 [6] of the same compound?
Answer: The EC50 was 3 µM.

Question: What about the EC50 [7] of the same compound?
Answer: The EC50 was 4 µM.

Question: What about the EC50 [8] of the same compound?
Answer: Its EC50 is 3 µM.

Question: What about the EC50 [11] of the same compound?
Answer: Its EC50 is 0.3 µM.

Question: What about the CC50 (CCRF-CEM) of the same compound?
Answer: Its CC50 is 32 µM.

Question: And the EC50 [12]?
Answer: The EC50 was 0.006 µM.

Question: `CCc1c(Cc2cc(C)cc(C)c2)n(COCc2ccc(OCc3ccccc3)cc2)c(=O)[nH]c1=O` was tested. Which EC50 [1] did it give?
Answer: Its EC50 is 0.03 µM.

Question: What about the CC50 (MT4) of the same compound?
Answer: The CC50 was 12 µM.

Question: And the EC50 [4]?
Answer: The EC50 was 0.3 µM.

Question: For `CCOCn1c(Cc2ccccc2)c(C(C)C)c(=O)[nH]c1=O` [EMIVIRINE], which EC50 [9] is on record?
Answer: The EC50 was 0.03 µM.

Question: What about the CC50 (MT4) of the same compound?
Answer: Its CC50 is greater than 100 µM.

Question: What about the EC50 [2] of the same compound?
Answer: Its EC50 is greater than 10 µM.

Question: What about the EC50 [3] of the same compound?
Answer: The EC50 was greater than 10 µM.

Question: And the EC50 [10]?
Answer: The EC50 was greater than 100 µM.

Question: And the EC50 [4]?
Answer: The EC50 was 79 µM.

Question: What about the EC50 [8] of the same compound?
Answer: The EC50 was greater than 10 µM.

Question: What about the EC50 [11] of the same compound?
Answer: The EC50 was greater than 10 µM.

Question: And the CC50 (CCRF-CEM)?
Answer: Its CC50 is greater than 100 µM.

Question: What about the EC50 [12] of the same compound?
Answer: The EC50 was greater than 10 µM.

Question: How did the EC50 [9] turn out when `Cc1cn([C@H]2C=C[C@@H](CO)O2)c(=O)[nH]c1=O` [STAVUDINE] was run?
Answer: The EC50 was 0.3 µM.

Question: And the EC50 [1]?
Answer: The EC50 was 0.5 µM.

Question: What about the CC50 (MT4) of the same compound?
Answer: Its CC50 is greater than 100 µM.

Question: What about the EC50 [2] of the same compound?
Answer: The EC50 was 0.1 µM.

Question: And the EC50 [3]?
Answer: Its EC50 is 0.5 µM.

Question: And the EC50 [10]?
Answer: Its EC50 is 0.8 µM.

Question: What about the EC50 [4] of the same compound?
Answer: Its EC50 is 1.8 µM.

Question: And the EC50 [8]?
Answer: Its EC50 is greater than 10 µM.

Question: What about the EC50 [11] of the same compound?
Answer: The EC50 was greater than 10 µM.

Question: And the CC50 (CCRF-CEM)?
Answer: The CC50 was greater than 100 µM.

Question: What about the EC50 [12] of the same compound?
Answer: The EC50 was greater than 10 µM.

Source: ChEMBL document CHEMBL1142669, “Synthesis and evaluation of double-prodrugs against HIV. Conjugation of D4T with 6-benzyl-1-(ethoxymethyl)-5-isopropyluracil (MKC-442, emivirine)-type reverse transcriptase inhibitors via the SATE prodrug approach” (J Med Chem, 2005)
